{
  "source": "ChEMBL document CHEMBL3739408",
  "about": "“Antibacterial Prenylated Acylphloroglucinols from Psorothamnus fremontii” (J Nat Prod, 2015)",
  "key": {"[1]": {"tested_on": "Enterococcus faecalis", "assay": "Antibacterial activity against low level vancomycin-resistant Enterococcus faecalis ATCC 51299 by plate reader analysis", "format": "functional, organism-based", "procedure,_shortened": "(§1)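 Strains from ATCC; modified CLSI broth microdilution. Samples in DMSO were serially diluted in 20% DMSO–saline and plated in duplicate. Inocula were set by adjusting OD630 to give the final target CFU/mL. Methicillin and vancomycin were positive controls, with highest test concentrations of 50 and 20 μg/mL. IC50 is the 50% growth inhibition relative to controls, from curve fitting.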"}, "[2]": {"tested_on": "LLC-PK1", "assay": "Cytotoxicity against pig LLC-PK1 cells assessed as cell viability after 48 hrs by neutral red-based assay", "conditions": "Sus scrofa, LLC-PK1, 48 h", "procedure,_shortened": "(§2)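 Mammalian cell lines from ATCC: human hepatic carcinoma HepG2, pig kidney epithelial LLC-PK1, and African green monkey kidney Vero. Highest test concentration was 50 μg/mL, and doxorubicin was the positive control at up to 10 μg/mL. IC50 was taken as the concentration giving 50% growth inhibition of the mammalian cells.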"}, "[3]": {"tested_on": "Vero", "assay": "Cytotoxicity against African green monkey Vero cells assessed as cell viability after 48 hrs by neutral red-based assay", "conditions": "Chlorocebus sabaeus", "procedure,_shortened": "as §2"}, "[4]": {"tested_on": "Staphylococcus aureus", "assay": "Antibacterial activity against methicillin-resistant Staphylococcus aureus ATCC 1708 by plate reader analysis", "format": "functional, organism-based", "procedure,_shortened": "as §1"}, "[5]": {"tested_on": "Enterococcus faecium", "assay": "Antibacterial activity against vancomycin-resistant Enterococcus faecium ATCC 700221 by plate reader analysis", "format": "functional, organism-based", "procedure,_shortened": "as §1"}, "[6]": {"tested_on": "Staphylococcus aureus", "assay": "Antibacterial activity against methicillin-resistant Staphylococcus aureus ATCC 1717 by plate reader analysis", "format": "functional, organism-based", "procedure,_shortened": "as §1"}, "[7]": {"tested_on": "Staphylococcus aureus", "assay": "Antibacterial activity against methicillin-resistant Staphylococcus aureus ATCC 33591 by plate reader analysis", "format": "functional, organism-based", "procedure,_shortened": "as §1"}, "[8]": {"tested_on": "Enterococcus faecalis", "assay": "Antibacterial activity against vancomycin-sensitive Enterococcus faecalis ATCC 29212 by plate reader analysis", "format": "functional, organism-based", "procedure,_shortened": "as §1"}, "[9]": {"tested_on": "Staphylococcus aureus", "assay": "Antibacterial activity against methicillin-resistant Staphylococcus aureus ATCC 1696 by plate reader analysis", "format": "functional, organism-based", "procedure,_shortened": "as §1"}, "[10]": {"tested_on": "HepG2", "assay": "Cytotoxicity against human HepG2 cells assessed as cell viability after 48 hrs by neutral red-based assay", "conditions": "HepG2, 48 h", "procedure,_shortened": "as §2"}, "[11]": {"tested_on": "Staphylococcus aureus", "assay": "Antibacterial activity against methicillin-sensitive Staphylococcus aureus ATCC 29213 by plate reader analysis", "format": "functional, organism-based", "procedure,_shortened": "as §1"}},
  "data": [
    {"molecule": "CC(C)=CCC1=C2OC(C)(C)CC3OC23C(=O)C(C(=O)C(C)C)=C1O", "note": "(centres undefined)", "values": [
      {"measurement": "IC50", "setting": "[1]", "value": 2.8, "unit": "µg/mL"},
      {"measurement": "IC50", "setting": "[2]", "value": 30, "unit": "µg/mL"},
      {"measurement": "IC50", "setting": "[3]", "value": 21, "unit": "µg/mL"},
      {"measurement": "IC50", "setting": "[4]", "value": 8.6, "unit": "µg/mL"},
      {"measurement": "IC50", "setting": "[5]", "value": 1.6, "unit": "µg/mL"},
      {"measurement": "IC50", "setting": "[6]", "value": 1.6, "unit": "µg/mL"},
      {"measurement": "IC50", "setting": "[7]", "value": 1.4, "unit": "µg/mL"},
      {"measurement": "IC50", "setting": "[8]", "value": 5.3, "unit": "µg/mL"},
      {"measurement": "IC50", "setting": "[9]", "value": 8.8, "unit": "µg/mL"},
      {"measurement": "IC50", "setting": "[10]", "value": 31, "unit": "µg/mL"},
      {"measurement": "IC50", "setting": "[11]", "value": 2.4, "unit": "µg/mL"}
    ]},
    {"molecule": "CC1=C2OC(C)(C)CC3OC23C(=O)C(C(=O)C(C)C)=C1O", "note": "(centres undefined)", "values": [
      {"measurement": "IC50", "setting": "[7]", "value": 11.1, "unit": "µg/mL"},
      {"measurement": "IC50", "setting": "[11]", "value": 10, "unit": "µg/mL"}
    ]},
    {"molecule": "CCC(C)C(=O)C1=C(O)C(C)=C2OC(C)(C)CC3OC23C1=O", "note": "(centres undefined)", "values": [
      {"measurement": "IC50", "setting": "[7]", "value": 6.2, "unit": "µg/mL"},
      {"measurement": "IC50", "setting": "[11]", "value": 5.6, "unit": "µg/mL"}
    ]},
    {"molecule": "CN[C@@H](CC(C)C)C(=O)N[C@H]1C(=O)N[C@@H](CC(N)=O)C(=O)N[C@H]2C(=O)N[C@H]3C(=O)N[C@H](C(=O)N[C@@H](C(=O)O)c4cc(O)cc(O)c4-c4cc3ccc4O)[C@H](O)c3ccc(c(Cl)c3)Oc3cc2cc(c3O[C@H]2O[C@@H](CO)[C@H](O)[C@@H](O)[C@@H]2O[C@@H]2C[C@@](C)(N)[C@@H](O)[C@@H](C)O2)Oc2ccc(cc2Cl)[C@H]1O", "values": [
      {"measurement": "IC50", "setting": "[1]", "value": 3.3, "unit": "µg/mL"},
      {"measurement": "IC50", "setting": "[5]", "value": "> 20", "unit": "µg/mL"},
      {"measurement": "IC50", "setting": "[8]", "value": 1.4, "unit": "µg/mL"}
    ]},
    {"molecule": "COc1cccc2c1C(=O)c1c(O)c3c(c(O)c1C2=O)C[C@@](O)(C(=O)CO)C[C@@H]3O[C@H]1C[C@H](N)[C@H](O)[C@H](C)O1", "note": "[DOXORUBICIN]", "values": [
      {"measurement": "IC50", "setting": "[2]", "value": 0.5, "unit": "µg/mL"}
    ]},
    {"molecule": "COc1cccc(OC)c1C(=O)N[C@@H]1C(=O)N2[C@@H]1SC(C)(C)[C@@H]2C(=O)O", "note": "[METHICILLIN]", "values": [
      {"measurement": "IC50", "setting": "[4]", "value": 3.2, "unit": "µg/mL"},
      {"measurement": "IC50", "setting": "[6]", "value": 26.9, "unit": "µg/mL"},
      {"measurement": "IC50", "setting": "[7]", "value": "> 50", "unit": "µg/mL"},
      {"measurement": "IC50", "setting": "[9]", "value": 3, "unit": "µg/mL"},
      {"measurement": "IC50", "setting": "[11]", "value": 0.5, "unit": "µg/mL"}
    ]}
  ]
}
